From ChEMBL document CHEMBL4673245, “Discovery of AZD9833, a Potent and Orally Bioavailable Selective Estrogen Receptor Degrader and Antagonist” (J Med Chem, 2020)

Tests used:
Estrogen receptor [1] = biological target: T1, Estrogen receptor (Homo sapiens, UniProt P03372); assay: Induction of ERalpha degradation in human MCF7 cells assessed as decrease in ER-alpha level incubated for 18 to 24 hrs by Alexa fluor 488/Hoechst staining based immunofluorescence imaging analysis; type: cell-based
T1 sequence (P03372 whole entry): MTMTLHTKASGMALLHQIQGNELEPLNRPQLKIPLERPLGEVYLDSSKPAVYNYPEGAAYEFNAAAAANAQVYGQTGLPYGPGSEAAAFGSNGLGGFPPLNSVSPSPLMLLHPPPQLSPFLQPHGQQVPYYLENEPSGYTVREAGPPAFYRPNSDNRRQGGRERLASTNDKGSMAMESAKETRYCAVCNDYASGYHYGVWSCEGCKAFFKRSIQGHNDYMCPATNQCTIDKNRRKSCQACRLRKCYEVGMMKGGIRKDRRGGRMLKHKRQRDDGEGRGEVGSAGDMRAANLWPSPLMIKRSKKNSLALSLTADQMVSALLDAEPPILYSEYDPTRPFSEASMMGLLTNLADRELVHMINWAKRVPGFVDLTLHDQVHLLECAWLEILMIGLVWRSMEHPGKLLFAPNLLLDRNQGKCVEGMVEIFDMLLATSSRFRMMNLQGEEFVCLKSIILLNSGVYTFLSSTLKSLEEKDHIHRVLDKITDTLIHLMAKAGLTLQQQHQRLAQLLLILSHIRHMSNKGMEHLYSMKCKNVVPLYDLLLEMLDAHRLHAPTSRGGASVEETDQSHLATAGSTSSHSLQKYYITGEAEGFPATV
How it was run: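 ER degradation in MCF-7 cells via cellular degradation assay; n ≥ 2, degradation also expressed as %Dmax relative to fulvestrant.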

Estrogen receptor [2] = biological target: T1, Estrogen receptor; assay: Displacement of fluormone ES2 green reagent from human GST-tagged ERalpha LBD (282 to 595 residues) expressed in baculovirus infected insect cells incubated for 1 hrs by TR-FRET Lanthascreen assay
[3] = Intrinsic clearance in rat hepatocytes assessed per million cells; type: ADME, cell-based, Hepatocyte; details: read-out: CLH
How it was run: (§1)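 Hepatocyte intrinsic clearance measured from DMSO stock in isolated hepatocytes diluted to 1x10⁶ cells/mL; rate expressed as µl/min/10⁶ cells.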

[4] = biological target: T2, Estrogen receptor (Homo sapiens) (UniProt P03372); assay: Induction of ERalpha degradation in human CAMA1 cells assessed as decrease in ER-alpha level at 0.1 uM by Western blot analysis relative to fulvestrant; type: cell-based; design: scale not given: the % may be the effect or the level left; details: CAMA-1
T2 sequence (whole entry): T1 sequence (P03372 whole entry)
How it was run: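 Western blot for ERα in MCF-7 and CAMA-1 cells after treatment at 0.1 µM. ER level is expressed as % degradation relative to fulvestrant, from a single experiment (n = 1).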

[5] = biological target: T2, Estrogen receptor (Homo sapiens); assay: Induction of ERalpha degradation in human MCF7 cells assessed as decrease in ER-alpha level at 0.1 uM by Western blot analysis relative to fulvestrant; type: cell-based; design: scale not given: the % may be the effect or the level left
[6] = biological target: T2, Estrogen receptor (Homo sapiens); assay: Induction of ERalpha degradation in human MCF7 cells assessed as maximum degradation incubated for 18 to 24 hrs by Alexa fluor 488/Hoechst staining based immunofluorescence imaging analysis relative to fulvestrant; type: cell-based; details: time lower […], time upper […]
[7] = Fraction unbound in human plasma by equilibrium dialysis method; type: ADME, cell-free
How it was run: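 Fraction unbound measured from DMSO stock by equilibrium dialysis in 10% human plasma.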

[8] = Lipophilicity, log D of the compound in buffer and octanol at pH 7.4 by shake flask method; type: physicochemical
How it was run: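 logD at pH 7.4 by shake flask, buffer/octanol volume ratio 100:1.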

[9] = Intrinsic clearance in human hepatocytes assessed per million cells; type: ADME, cell-based, Hepatocyte; details: read-out: CLH; how it was run: as §1

| SMILES | IC50 (Estrogen receptor [1]) | IC50 (Estrogen receptor [2]) | hepatocyte CLint [3] | Activity [4] | Activity [5] | Emax [6] | fraction unbound [7] | logD [8] | hepatocyte CLint [9] |
| --- | --- | --- | --- | --- | --- | --- | --- | --- | --- |
| C[C@@H]1Cc2c(ccc3[nH]ncc23)[C@@H](c2ccc(NC3CN(CCCF)C3)cn2)N1CC1(F)CC1 | 0.631 nM | 6.31 nM | 24 µL/min/1e6 cells | 102% | 90% | 96% | 0.26 |  |  |
| COc1cc(NC2CN(CCCF)C2)ccc1[C@@H]1c2ccc3[nH]ncc3c2C[C@@H](C)N1CC(C)(F)F | 0.0398 nM | 2.51 nM | 15 µL/min/1e6 cells | 101% | 80% | 98% | 0.043 |  |  |
| COc1cc(NC2CN(CCCF)C2)ccc1[C@@H]1c2ccc3[nH]ncc3c2C[C@@H](C)N1CC(F)F | 0.1 nM | 2 nM | 14 µL/min/1e6 cells | 100% | 99% | 99% | 0.12 | 3.2 |  |
| COc1cc(NC2CN(CCCF)C2)ccc1[C@@H]1c2ccc3[nH]ncc3c2C[C@@H](C)N1CC(F)(F)CO | 0.2 nM | 5.01 nM | 20 µL/min/1e6 cells |  |  | 98% | 0.23 |  |  |
| C[C@@H]1Cc2c(ccc3[nH]ncc23)[C@@H](c2ccc(NC3CN(CCCF)C3)cn2)N1CC(F)F | 0.316 nM | 3.98 nM | 22 µL/min/1e6 cells |  |  | 99% | 0.4 | 2.4 |  |
| C[C@@H]1Cc2c(ccc3[nH]ncc23)[C@@H](c2ccc(NC3(C)CN(CCCF)C3)cn2)N1CC(F)(F)F | 3.16 nM | 7.94 nM | 35 µL/min/1e6 cells |  |  | 82% |  | 3.2 |  |
| CC1(C)Cc2c(ccc3[nH]ncc23)[C@@H](c2ccc(NC3CN(CCCF)C3)cn2)N1CC(F)(F)F |  |  | 296 µL/min/1e6 cells |  |  | 95% | 0.14 |  |  |
| COc1cc(OCCN2CC(CF)C2)ccc1[C@@H]1c2ccc3[nH]ncc3c2C[C@@H](C)N1CC1(F)COC1 | 0.251 nM | 3.98 nM | 42 µL/min/1e6 cells | 75% | 79% | 95% | 0.25 | 2.7 |  |
| C[C@@H]1Cc2c(ccc3[nH]ncc23)[C@@H](c2ccc(NC3CN(CCCF)C3)cn2)N1CC(C)(F)F |  |  | 49 µL/min/1e6 cells |  |  |  | 0.24 |  |  |
| C[C@@H]1Cc2c(ccc3[nH]ncc23)[C@@H](c2ccc(NCCNCCCF)cn2)N1CC(F)(F)F | 0.631 nM | 5.01 nM | 22 µL/min/1e6 cells |  |  | 94% | 0.16 | 2.7 |  |
| COc1cc(OCCN2CC(CF)C2)ccc1[C@@H]1c2ccc3[nH]ncc3c2C[C@@H](C)N1CC(C)C |  | 7.94 nM | 9 µL/min/1e6 cells | 74% | 94% | 98% | 0.52 |  | 3 µL/min/1e6 cells |
| COc1cc(NC2CN(CCCF)C2)ccc1[C@@H]1c2ccc3[nH]ncc3c2C[C@@H](C)N1CC(C)(C)F | 0.2 nM | 6.31 nM | 8 µL/min/1e6 cells | 89% | 86% | 96% | 0.14 |  |  |
| COc1cc(OCCNCCCF)ccc1[C@@H]1c2ccc3[nH]ncc3c2C[C@@H](C)N1CC1(F)CC1 |  |  | 9 µL/min/1e6 cells |  |  | 82% | 0.18 | 2.4 |  |
| CC1(C)Cc2c(ccc3[nH]ncc23)[C@@H](c2ccc(NC3CN(CCCF)C3)cn2)N1CC(F)F | 0.794 nM | 3.16 nM | 270 µL/min/1e6 cells |  |  | 98% | 0.22 |  |  |
| C[C@@H]1Cc2c(ccc3[nH]ncc23)[C@@H](c2ccc(NC3CN(CCCF)C3)cn2)N1CC(C)(C)F |  |  | 26 µL/min/1e6 cells |  |  | 96% | 0.1 |  |  |
| C[C@@H]1Cc2c(ccc3[nH]ncc23)[C@@H](c2ccc(N(C)C3CN(CCCF)C3)cn2)N1CC(F)(F)F | 0.2 nM | 2 nM | 20 µL/min/1e6 cells | 82% | 85% | 98% | 0.15 |  |  |
| C[C@@H]1Cc2c(ccc3[nH]ncc23)[C@@H](c2ccc(OCCN3CC(CF)C3)cn2)N1CC(F)F | 0.501 nM | 2.51 nM | 36 µL/min/1e6 cells | 88% | 97% | 98% | 0.49 |  | 5 µL/min/1e6 cells |
| C[C@@H]1Cc2c(ccc3[nH]ncc23)[C@@H](c2ccc(N(C)[C@H]3CCN(CCCF)C3)cn2)N1CC(F)(F)F | 0.794 nM | 39.8 nM | 34 µL/min/1e6 cells |  |  | 87% | 0.057 | 3.5 |  |
| C[C@@H]1Cc2c(ccc3[nH]ncc23)[C@@H](c2ccc(NCCNCCCF)cn2)N1CC1(F)CC1 | 1 nM | 10 nM | 22 µL/min/1e6 cells |  |  | 93% |  | 2 |  |
| COc1cc(OCCN2CC(CF)C2)ccc1[C@@H]1c2ccc3[nH]ncc3c2C[C@@H](C)N1CC1(F)CC1 | 0.126 nM |  | 20 µL/min/1e6 cells | 88% | 79% | 96% | 0.21 |  | 7 µL/min/1e6 cells |
| C[C@@H]1Cc2c(ccc3[nH]ncc23)[C@@H](c2ccc(O[C@H]3CCN(CCCF)C3)cn2)N1CC(F)(F)F | 0.398 nM | 2 nM | 44 µL/min/1e6 cells |  |  | 98% | 0.15 | 3.2 |  |
| COc1cc(NC2CN(CCCF)C2)ccc1[C@@H]1c2ccc3[nH]ncc3c2C[C@@H](C)N1CC(F)(F)F | 0.0631 nM | 5.01 nM | 12 µL/min/1e6 cells | 110% | 95% | 98% | 0.06 |  |  |
| C[C@@H]1Cc2c(ccc3[nH]ncc23)[C@@H](c2ccc(NC3CN(CCCF)C3)cn2)N1CC(F)(F)CO | 0.501 nM | 6.31 nM | 16 µL/min/1e6 cells | 105% | 104% | 99% | 0.64 |  |  |
| COc1cc(OC2CN(CCCF)C2)ccc1[C@@H]1c2ccc3[nH]ncc3c2C[C@@H](C)N1CC1(F)CC1 |  | 7.94 nM | 16 µL/min/1e6 cells | 90% | 90% | 97% | 0.11 |  |  |
